Reference: ChEMBL document CHEMBL4359914, “Design, synthesis and biological evaluation of stereo- and regioisomers of amino aryl esters as multidrug resistance (MDR) reversers” (Eur J Med Chem, 2019)

What was measured:
[1] = biological target: T1, ATP-dependent translocase ABCB1 (Homo sapiens, UniProt P08183); assay: Inhibition of P-gp (unknown origin) expressed in MDCK-MDR1 cells assessed as increase in calcein-AM accumulation incubated for 30 mins by calcein-AM dye based fluorescence assay; assay type: cell-based
T1 sequence (P08183 whole entry): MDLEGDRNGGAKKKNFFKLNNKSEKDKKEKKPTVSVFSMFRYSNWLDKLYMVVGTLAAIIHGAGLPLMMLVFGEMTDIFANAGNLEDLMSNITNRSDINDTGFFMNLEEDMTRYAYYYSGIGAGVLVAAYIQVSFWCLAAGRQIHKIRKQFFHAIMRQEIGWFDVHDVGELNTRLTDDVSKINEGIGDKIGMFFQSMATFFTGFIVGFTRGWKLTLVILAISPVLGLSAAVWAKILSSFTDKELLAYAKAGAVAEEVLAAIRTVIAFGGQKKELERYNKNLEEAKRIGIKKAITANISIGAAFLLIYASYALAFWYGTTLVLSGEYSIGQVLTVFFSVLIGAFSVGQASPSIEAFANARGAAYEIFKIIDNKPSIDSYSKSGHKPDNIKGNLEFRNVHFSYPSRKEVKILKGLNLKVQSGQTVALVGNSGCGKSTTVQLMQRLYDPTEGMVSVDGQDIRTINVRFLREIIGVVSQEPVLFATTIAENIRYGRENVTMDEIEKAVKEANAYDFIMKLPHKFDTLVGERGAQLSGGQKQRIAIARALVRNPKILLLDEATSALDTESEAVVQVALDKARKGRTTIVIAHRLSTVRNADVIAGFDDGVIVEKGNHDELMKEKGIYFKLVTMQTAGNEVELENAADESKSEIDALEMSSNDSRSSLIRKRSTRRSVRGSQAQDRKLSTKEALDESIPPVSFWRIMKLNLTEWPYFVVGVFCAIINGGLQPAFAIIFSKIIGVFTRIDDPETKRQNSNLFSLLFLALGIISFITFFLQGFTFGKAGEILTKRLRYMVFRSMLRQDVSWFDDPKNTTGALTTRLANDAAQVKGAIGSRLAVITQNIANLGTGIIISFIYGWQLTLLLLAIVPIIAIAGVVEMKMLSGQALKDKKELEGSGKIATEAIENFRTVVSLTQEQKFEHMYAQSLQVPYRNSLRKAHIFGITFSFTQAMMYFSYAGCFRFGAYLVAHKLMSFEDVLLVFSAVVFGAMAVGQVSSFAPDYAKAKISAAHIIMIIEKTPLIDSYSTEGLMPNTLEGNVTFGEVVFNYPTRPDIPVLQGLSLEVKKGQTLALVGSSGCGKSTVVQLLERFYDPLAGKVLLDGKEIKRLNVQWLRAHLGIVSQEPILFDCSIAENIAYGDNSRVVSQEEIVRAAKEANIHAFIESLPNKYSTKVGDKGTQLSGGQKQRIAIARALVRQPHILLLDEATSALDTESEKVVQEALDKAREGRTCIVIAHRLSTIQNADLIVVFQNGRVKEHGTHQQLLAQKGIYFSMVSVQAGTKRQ

[2] = biological target: T1, ATP-dependent translocase ABCB1; assay: Inhibition of P-gp in human K562/DOX cells assessed as drug level causing 50% increase in nuclear pirarubicin concentration incubated for 30 mins by fluorescence based assay; assay type: cell-based; conditions: read-out: I0.5
[3] = biological target: T1, ATP-dependent translocase ABCB1; assay: Inhibition of P-gp in human K562/DOX cells assessed as drug level causing maximum increase in nuclear pirarubicin concentration incubated for 30 mins by fluorescence based assay relative to control; assay type: cell-based; conditions: 0.5 h
[4] = biological target: T2, Broad substrate specificity ATP-binding cassette transporter ABCG2 (Homo sapiens, UniProt Q9UNQ0); assay: Inhibition of BCRP (unknown origin) expressed in MDCK cells assessed as increase in Hoechst 33342 accumulation incubated for 30 mins by Hoechst 33342 dye based fluorescence assay; assay type: cell-based; conditions: read-out: EC50
T2 sequence (Q9UNQ0 whole entry): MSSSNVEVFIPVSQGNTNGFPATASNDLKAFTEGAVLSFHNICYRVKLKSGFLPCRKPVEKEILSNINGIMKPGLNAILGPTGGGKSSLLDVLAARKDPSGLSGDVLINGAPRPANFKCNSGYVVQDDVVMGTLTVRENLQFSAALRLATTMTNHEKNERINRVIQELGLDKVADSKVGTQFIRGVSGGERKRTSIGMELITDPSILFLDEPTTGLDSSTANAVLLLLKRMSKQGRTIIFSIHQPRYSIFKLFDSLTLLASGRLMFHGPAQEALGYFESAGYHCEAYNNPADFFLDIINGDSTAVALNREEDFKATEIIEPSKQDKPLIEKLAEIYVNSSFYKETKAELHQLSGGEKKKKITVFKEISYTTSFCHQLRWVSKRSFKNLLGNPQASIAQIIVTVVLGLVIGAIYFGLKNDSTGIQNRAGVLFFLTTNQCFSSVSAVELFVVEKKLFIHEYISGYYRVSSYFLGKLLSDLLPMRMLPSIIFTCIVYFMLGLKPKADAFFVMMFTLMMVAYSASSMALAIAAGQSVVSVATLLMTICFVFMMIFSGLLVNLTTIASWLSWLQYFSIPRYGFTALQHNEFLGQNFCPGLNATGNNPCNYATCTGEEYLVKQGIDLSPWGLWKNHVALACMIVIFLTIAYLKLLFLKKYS

[5] = biological target: T1, ATP-dependent translocase ABCB1; assay: Inhibition of MDR1 (unknown origin) expressed in MDCK-MDR1 cells assessed as decrease in ATP consumption incubated for 2 hrs by ATPlite luminescence assay; assay type: cell-based; conditions: mdck-mdr1, 2 h
[6] = Chemical stability of compound assessed as half life in PBS at 1 uM incubated 120 mins by LC-MS/MS analysis; assay type: physicochemical
Summary of the method: (§1)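 Analyte added to PBS or human plasma (healthy volunteer, stored at -80 °C) to 1 μM; incubated at 37 °C for 0, 30, 60 and 120 min, triplicate per time point. Internal standard solution added, centrifuged, supernatant dried under nitrogen and redissolved. Analyte quantified by LC-MS/MS in MRM mode; half-life derived from decay rate k.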

[7] = Stability of compound in human plasma assessed as half life at 1 uM incubated for 120 min by LC-MS/MS analysis; assay type: ADME, cell-free; summary of the method: as §1
P-gp (MDR1, ABCB1) = P-gp (MDR1, ABCB1) (Homo sapiens, UniProt P08183); assay: Inhibition of MDR1 (unknown origin) expressed in MDCK-MDR1 cells assessed as decrease in ATP consumption at 10 uM incubated for 2 hrs by ATPlite luminescence assay relative to control; assay type: cell-based; conditions: MDCK-MDR1 cells expressing MDR1
P-gp (MDR1, ABCB1), sequence (P08183 whole entry): as the sequence (P08183 whole entry) above

COc1cc(/C=C/C(=O)OC[C@@H](C)CN(C)CCCCCCCOC(=O)c2c3ccccc3cc3ccccc23)cc(OC)c1OC
EC50 [1]: 930 nM
IC50 [2]: 890 nM
Alpha max [3]: 0.8
EC50 [4]: 5600 nM
inhibition (INH) [5]: Not Active
half-life at 1 µM [6]: ≥ 4 h
half-life at 1 µM [7]: ≥ 4 h

COc1cc(/C=C/C(=O)OCCCCCN(C)C[C@H](C)COC(=O)c2cc(OC)c(OC)c(OC)c2)cc(OC)c1OC
EC50 [1]: 110 nM
IC50 [2]: 240 nM
Alpha max [3]: 0.75
EC50 [4]: 8100 nM
inhibition (INH) [5]: Not Active
half-life at 1 µM [6]: ≥ 4 h
half-life at 1 µM [7]: ≥ 4 h

COc1cc(/C=C/C(=O)OC[C@@H](C)CN(C)CCCOC(=O)c2cc(OC)c(OC)c(OC)c2)cc(OC)c1OC
EC50 [1]: 1380 nM
IC50 [2]: 90 nM
Alpha max [3]: 0.75
EC50 [4]: 3700 nM
inhibition at 2 h, 10 µM (P-gp (MDR1, ABCB1)): 20%
half-life at 1 µM [6]: ≥ 4 h
half-life at 1 µM [7]: 0.483 h

COc1cc(/C=C/C(=O)OC[C@@H](C)CN(C)CCCCCOC(=O)c2cc(OC)c(OC)c(OC)c2)cc(OC)c1OC
EC50 [1]: 1100 nM
IC50 [2]: 80 nM
Alpha max [3]: 0.99
EC50 [4]: 4200 nM
inhibition (INH) [5]: Not Active
half-life at 1 µM [6]: ≥ 4 h
half-life at 1 µM [7]: 0.3 h

COc1cc(/C=C/C(=O)OC[C@@H](C)CN(C)CCCCCCCOC(=O)c2cc(OC)c(OC)c(OC)c2)cc(OC)c1OC
EC50 [1]: 320 nM
IC50 [2]: 380 nM
Alpha max [3]: 0.74
EC50 [4]: 2300 nM
inhibition (INH) [5]: Not Active
half-life at 1 µM [6]: ≥ 4 h
half-life at 1 µM [7]: 0.5 h

COc1cc(/C=C/C(=O)OCCCN(C)C[C@@H](C)COC(=O)c2cc(OC)c(OC)c(OC)c2)cc(OC)c1OC
EC50 [1]: 73 nM
IC50 [2]: 110 nM
Alpha max [3]: 0.99
EC50 [4]: 9500 nM
inhibition (INH) [5]: Not Active
half-life at 1 µM [6]: ≥ 4 h
half-life at 1 µM [7]: 0.9 h

COc1cc(/C=C/C(=O)OC[C@@H](C)CN(C)CCCOC(=O)c2c3ccccc3cc3ccccc23)cc(OC)c1OC
EC50 [1]: 910 nM
IC50 [2]: 180 nM
Alpha max [3]: 0.79
EC50 [4]: 2300 nM
inhibition (INH) [5]: Not Active
half-life at 1 µM [6]: ≥ 4 h
half-life at 1 µM [7]: ≥ 4 h

COc1cc(/C=C/C(=O)OC[C@@H](C)CN(C)CCCCCOC(=O)c2c3ccccc3cc3ccccc23)cc(OC)c1OC
EC50 [1]: 690 nM
IC50 [2]: 30 nM
Alpha max [3]: 0.79
EC50 [4]: 4700 nM
inhibition (INH) [5]: Not Active
half-life at 1 µM [6]: ≥ 4 h
half-life at 1 µM [7]: ≥ 4 h

COc1cc(/C=C/C(=O)OCCCCCCCN(C)C[C@H](C)COC(=O)c2cc(OC)c(OC)c(OC)c2)cc(OC)c1OC
EC50 [1]: 550 nM
IC50 [2]: 130 nM
Alpha max [3]: 0.7
EC50 [4]: 2500 nM
inhibition (INH) [5]: Not Active
half-life at 1 µM [6]: ≥ 4 h
half-life at 1 µM [7]: ≥ 4 h

COc1cc(/C=C/C(=O)OC[C@H](C)CN(C)CCCCCCCOC(=O)c2cc(OC)c(OC)c(OC)c2)cc(OC)c1OC
EC50 [1]: 820 nM
IC50 [2]: 590 nM
Alpha max [3]: 0.81
EC50 [4]: 4700 nM
inhibition (INH) [5]: Not Active
half-life at 1 µM [6]: ≥ 4 h
half-life at 1 µM [7]: 1.23 h

COc1cc(/C=C/C(=O)OCCCCCCCN(C)C[C@@H](C)COC(=O)c2cc(OC)c(OC)c(OC)c2)cc(OC)c1OC
EC50 [1]: 650 nM
IC50 [2]: 120 nM
Alpha max [3]: 0.83
EC50 [4]: 4300 nM
inhibition (INH) [5]: Not Active
half-life at 1 µM [6]: ≥ 4 h
half-life at 1 µM [7]: ≥ 4 h

COc1cc(/C=C/C(=O)OCCCCCCCN(C)C[C@@H](C)COC(=O)c2c3ccccc3cc3ccccc23)cc(OC)c1OC
EC50 [1]: 990 nM
IC50 [2]: 200 nM
Alpha max [3]: 0.93
EC50 [4]: 6200 nM
inhibition (INH) [5]: Not Active
half-life at 1 µM [6]: ≥ 4 h
half-life at 1 µM [7]: ≥ 4 h

COc1cc(/C=C/C(=O)OCCCCCCCN(C)C[C@H](C)COC(=O)c2c3ccccc3cc3ccccc23)cc(OC)c1OC
EC50 [1]: 1040 nM
IC50 [2]: 80 nM
Alpha max [3]: 0.99
EC50 [4]: 7200 nM
inhibition (INH) [5]: Not Active
half-life at 1 µM [6]: ≥ 4 h
half-life at 1 µM [7]: ≥ 4 h

COc1cc(/C=C/C(=O)OCCCCCN(C)C[C@H](C)COC(=O)c2c3ccccc3cc3ccccc23)cc(OC)c1OC
EC50 [1]: 760 nM
IC50 [2]: 80 nM
Alpha max [3]: 0.75
EC50 [4]: 4600 nM
inhibition (INH) [5]: Not Active
half-life at 1 µM [6]: ≥ 4 h
half-life at 1 µM [7]: ≥ 4 h

COc1cc(/C=C/C(=O)OCCCCCN(C)C[C@@H](C)COC(=O)c2c3ccccc3cc3ccccc23)cc(OC)c1OC
EC50 [1]: 810 nM
IC50 [2]: 230 nM
Alpha max [3]: 0.89
EC50 [4]: 4600 nM
inhibition (INH) [5]: Not Active
half-life at 1 µM [6]: ≥ 4 h
half-life at 1 µM [7]: ≥ 4 h

COc1cc(/C=C/C(=O)OC[C@H](C)CN(C)CCCOC(=O)c2cc(OC)c(OC)c(OC)c2)cc(OC)c1OC
EC50 [1]: 710 nM
IC50 [2]: 140 nM
Alpha max [3]: 0.99
EC50 [4]: 33500 nM
inhibition (INH) [5]: Not Active
half-life at 1 µM [6]: ≥ 4 h
half-life at 1 µM [7]: 1.95 h

COc1cc(/C=C/C(=O)OC[C@H](C)CN(C)CCCCCOC(=O)c2c3ccccc3cc3ccccc23)cc(OC)c1OC
EC50 [1]: 720 nM
IC50 [2]: 80 nM
Alpha max [3]: 0.88
EC50 [4]: 2300 nM
inhibition (INH) [5]: Not Active
half-life at 1 µM [6]: ≥ 4 h
half-life at 1 µM [7]: ≥ 4 h

COc1cc(/C=C/C(=O)OC[C@H](C)CN(C)CCCCCCCOC(=O)c2c3ccccc3cc3ccccc23)cc(OC)c1OC
EC50 [1]: 1400 nM
IC50 [2]: 970 nM
Alpha max [3]: 0.65
EC50 [4]: 6400 nM
inhibition (INH) [5]: Not Active
half-life at 1 µM [6]: ≥ 4 h
half-life at 1 µM [7]: ≥ 4 h

COc1cc(/C=C/C(=O)OCCCN(C)C[C@@H](C)COC(=O)c2c3ccccc3cc3ccccc23)cc(OC)c1OC
EC50 [1]: 960 nM
IC50 [2]: 170 nM
Alpha max [3]: 0.8
EC50 [4]: 6800 nM
inhibition (INH) [5]: Not Active
half-life at 1 µM [6]: ≥ 4 h
half-life at 1 µM [7]: ≥ 4 h

COc1cc(/C=C/C(=O)OC[C@H](C)CN(C)CCCOC(=O)c2c3ccccc3cc3ccccc23)cc(OC)c1OC
EC50 [1]: 950 nM
IC50 [2]: 80 nM
Alpha max [3]: 0.99
EC50 [4]: 5900 nM
inhibition (INH) [5]: Not Active
half-life at 1 µM [6]: ≥ 4 h
half-life at 1 µM [7]: ≥ 4 h

COc1cc(/C=C/C(=O)OCCCN(C)C[C@H](C)COC(=O)c2c3ccccc3cc3ccccc23)cc(OC)c1OC
EC50 [1]: 910 nM
IC50 [2]: 40 nM
Alpha max [3]: 0.99
EC50 [4]: 11000 nM
inhibition (INH) [5]: Not Active
half-life at 1 µM [6]: ≥ 4 h
half-life at 1 µM [7]: ≥ 4 h
